Results on 42 compounds are retold here after ChEMBL document CHEMBL4665779, “Novel 2-Substituted 3-Hydroxy-1,6-dimethylpyridin-4(1H)-ones as Dual-Acting Biofilm Inhibitors of Pseudomonas aeruginosa” (J Med Chem, 2020).

Each structure is given as a SMILES string. The source made the active and inactive calls. No cut-off for these calls is given here.

Usually IC50 stands for the concentration that inhibits the measured activity by half.

Data set [1] in a line: Growth inhibition of Pseudomonas aeruginosa PAO1 at 512 uM by CLSI-based broth microdilution method. The gist of the method: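 Broth microdilution following CLSI standards: two-fold serial dilutions were made in Mueller-Hinton broth and inoculated with P. aeruginosa to a final OD600 of 0.05. The top final concentration is printed as […].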
On the technique in general: In broth dilution the organism is exposed to a series of concentrations in liquid medium.

In another data set the test system is Pseudomonas aeruginosa. As to the kind of experiment: Antibiofilm activity against Pseudomonas aeruginosa PAO1 assessed as inhibition of biofilm formation after 18 hrs by crystal violet staining based assay. The settings on record: PAO1, 18 h. In kind it is functional, organism-based.
In data set [2] the test system is Pseudomonas aeruginosa PAO1. As to the kind of experiment: Induction of iron chelation in Pseudomonas aeruginosa PAO1 assessed as increase in intracellular pyochelin level at 1.25 to 20 uM in presence of 10 uM FeCl3 by fluorescence microplate reader assay. In kind it is cell-based. The settings on record: dose microM 1.25-20.
For a further data set, the system named is L02. The data set is described as follows: Cytotoxicity against human L02 cells assessed as reduction in cell viability at 1.25 to 100 uM after 16 hrs by MTT assay. In kind it is cell-based. The settings on record: l02, 16 h, dose 1.25-100 µM. The gist of the method: (§1)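 MTT assay on Vero or LO2 cells seeded at 5000–15000 cells/well for 16 h, then washed with PBS. Compound (0–100 μM) added in DMEM for 16 h at 37 °C, 5% CO2. MTT added for 3 h, formazan dissolved in DMSO with shaking, OD570 read. Triplicate, mean ± SD.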
In general terms: Tetrazolium dyes change colour on reduction, which living cells bring about.

Another data set concerns Vero. As to the kind of experiment: Cytotoxicity against African green monkey Vero cells assessed as reduction in cell viability at 1.25 to 100 uM after 16 hrs by MTT assay. In kind it is cell-based. The note with it: chlorocebus sabaeus, dose 1.25-100 µM. The gist of the method:
as §1

Data set [3] can be described thus: Metal chelating activity assessed as negative logarithm of total free ferric ion concentration in a solution at 60 uM measured after 48 hrs in presence of CP645 probe and Fe-NTA by fluorescence spectrophotometry analysis.
The test system of data set [4] is Pseudomonas aeruginosa PAO1. As to the kind of experiment: Induction of iron chelation in Pseudomonas aeruginosa PAO1 assessed as increase in intracellular pyoverdin level at 1.25 to 20 uM in presence of 10 uM FeCl3 by fluorescence microplate reader assay. The format is cell-based. The note with it: dose microM 1.25-20.
The subject of data set [5] is Pseudomonas aeruginosa PAO1. The data set is described as follows: Induction of iron chelation in Pseudomonas aeruginosa PAO1 assessed as increase in iron deficiency by measuring change in total ferric ion concentration at 20 uM by inductively coupled plasma mass spectrometry (reference value: 1.91 +/- 0.8 uM).

Take `Cc1cc(=O)c(O)c(CNC(=O)Cc2ccccc2)n1C`: the “growth inhibition (GI)” value in data set [1] is “Non-Toxic”. Also, the IC50 with Pseudomonas aeruginosa is 28.1 µM.

In the case of `COc1ccccc1C(=O)NCc1c(O)c(=O)cc(C)n1C`, the “growth inhibition (GI)” value in data set [1] is on record as “Non-Toxic”. Further, in the data set on Pseudomonas aeruginosa, the IC50 amounted to 69.7 µM.

For the compound `Cc1cc(=O)c(O)c(CNC(C)C)n1C`, the “growth inhibition (GI)” value in data set [1] was “Non-Toxic”. Also, in the data set with Pseudomonas aeruginosa, the IC50 amounted to 24.5 µM.

As for `Cc1cc(=O)c(O)c(CNC(=O)Cc2ccc(Cl)cc2)n1C`, the “growth inhibition (GI)” value in data set [1] was “Non-Toxic”. Moreover, the IC50 in the data set with Pseudomonas aeruginosa is > 100 µM.

In the case of `Cc1cc(=O)c(O)c(CNC(=O)c2cccc3ccccc23)n1C`, in data set [1], the “growth inhibition (GI)” value is given as “Non-Toxic”. For the same compound, the IC50 in the data set with Pseudomonas aeruginosa was determined as 75.6 µM.

Regarding `Cc1cc(=O)c(O)c(CNC(=O)C2CC2)n1C`, the “growth inhibition (GI)” value in data set [1] was “Non-Toxic”. Besides, the IC50 in the data set on Pseudomonas aeruginosa is > 100 µM.

Turning to `CCCCCCCC(=O)NCc1c(O)c(=O)cc(C)n1C`, the “growth inhibition (GI)” value in data set [1] is “Non-Toxic”. Further, the half-inhibitory concentration (IC50) in the data set on Pseudomonas aeruginosa is > 100 µM.

With `COc1ccc(C(=O)NCc2c(O)c(=O)cc(C)n2C)cc1`, the “growth inhibition (GI)” value in data set [1] was “Non-Toxic”. Moreover, in the data set on Pseudomonas aeruginosa, the IC50 is 38.4 µM.

For `CCCCNCc1c(O)c(=O)cc(C)n1C`, the “growth inhibition (GI)” value in data set [1] is on record as “Non-Toxic”. Also, the IC50 in the data set with Pseudomonas aeruginosa amounted to 52.5 µM.

As for `Cc1cc(=O)c(O)c(CNC(=O)CC2CCCCC2)n1C`, in data set [1], the “growth inhibition (GI)” value is “Non-Toxic”. Moreover, the IC50 with Pseudomonas aeruginosa worked out at 46.8 µM.

Turning to `Cc1cc(=O)c(O)c(CNS(=O)(=O)c2ccccc2)n1C`, in data set [1], the “growth inhibition (GI)” value was “Non-Toxic”. Moreover, the 50% inhibitory concentration (IC50) in the data set on Pseudomonas aeruginosa was > 100 µM.

As for `COc1ccc(CCC(=O)NCc2c(O)c(=O)cc(C)n2C)cc1`, in data set [1], the “growth inhibition (GI)” value was “Non-Toxic”. Besides, in the data set on Pseudomonas aeruginosa, the IC50 was determined as 59.1 µM.

In the case of `Cc1cc(=O)c(O)c(CNCCCN2CCN(C)CC2)n1C`, the “growth inhibition (GI)” value in data set [1] is on record as “Non-Toxic”. Further, in the data set with Pseudomonas aeruginosa, the IC50 was 16.9 µM.

Take `COc1ccc(CCCC(=O)NCc2c(O)c(=O)cc(C)n2C)cc1`: in data set [1], the “growth inhibition (GI)” value was “Non-Toxic”. Moreover, in the data set on Pseudomonas aeruginosa, the IC50 was > 100 µM.

As to `COc1ccc(S(=O)(=O)NCc2c(O)c(=O)cc(C)n2C)cc1`, the “growth inhibition (GI)” value in data set [1] is reported as “Non-Toxic”. Besides, in the data set with Pseudomonas aeruginosa, the IC50 is > 100 µM.

As for `COc1cccc(C(=O)NCc2c(O)c(=O)cc(C)n2C)c1`, the “growth inhibition (GI)” value in data set [1] is recorded as “Non-Toxic”. Besides, in the data set with Pseudomonas aeruginosa, the IC50 is > 100 µM.

As for `Cc1cc(=O)c(O)c(CNC2CCN(C)CC2)n1C`, the “growth inhibition (GI)” value in data set [1] is “Non-Toxic”. Moreover, the 50% inhibitory concentration (IC50) with Pseudomonas aeruginosa was determined as 35 µM.

In the case of `CCCCC(=O)NCc1c(O)c(=O)cc(C)n1C`, in data set [1], the “growth inhibition (GI)” value was “Non-Toxic”. Also, the half-maximal inhibitory concentration (IC50) with Pseudomonas aeruginosa came to 56.9 µM.

`CCCCCC(=O)NCc1c(O)c(=O)cc(C)n1C`: in data set [1], the “growth inhibition (GI)” value is “Non-Toxic”. For the same compound, in the data set with Pseudomonas aeruginosa, the half-inhibitory concentration (IC50) was 57.9 µM.

Regarding `Cc1cc(=O)c(O)c(CNC(=O)c2ccnc(C(F)(F)F)c2)n1C`, in data set [1], the “growth inhibition (GI)” value is reported as “Non-Toxic”. Also, in the data set with Pseudomonas aeruginosa, the IC50 was > 100 µM.

Regarding `Cc1cc(=O)c(O)c(CNC(=O)c2ccc(C(F)(F)F)cc2)n1C`, in data set [1], the “growth inhibition (GI)” value is “Non-Toxic”. For the same compound, the IC50 in the data set on Pseudomonas aeruginosa was found to be 61.1 µM.

Take `Cc1cc(=O)c(O)c(CNC(=O)C2CCCO2)n1C` (centres undefined): in data set [1], the “growth inhibition (GI)” value is given as “Non-Toxic”. Besides, the half-inhibitory concentration (IC50) in the data set on Pseudomonas aeruginosa amounted to 26.5 µM.

`Cc1cc(=O)c(O)c(CNS(=O)(=O)c2ccc(F)cc2)n1C`: the “growth inhibition (GI)” value in data set [1] is “Non-Toxic”. Further, the concentration for half-maximal inhibition (IC50) in the data set with Pseudomonas aeruginosa was > 100 µM.

Turning to `Cc1cc(=O)c(O)c(CNC(=O)C2CCC2)n1C`, the “growth inhibition (GI)” value in data set [1] is listed as “Non-Toxic”. In addition, in the data set on Pseudomonas aeruginosa, the IC50 is 64.1 µM.

For the compound `Cc1cc(=O)c(O)c(CNC(=O)Cc2ccc(F)cc2)n1C`, the “growth inhibition (GI)” value in data set [1] was “Non-Toxic”. The 50% inhibitory concentration (IC50) in the data set on Pseudomonas aeruginosa was 55 µM.

On to `Cc1cc(=O)c(O)c(CNC(=O)C2CCCCC2)n1C`, for which the “growth inhibition (GI)” value in data set [1] is “Non-Toxic”. The half-inhibitory concentration (IC50) in the data set on Pseudomonas aeruginosa worked out at 63.4 µM.

For the compound `Cc1cc(=O)c(O)c(CNS(=O)(=O)c2ccc(-c3ccccc3)cc2)n1C`, in data set [1], the “growth inhibition (GI)” value is listed as “Non-Toxic”. Besides, in the data set with Pseudomonas aeruginosa, the half-inhibitory concentration (IC50) was > 100 µM.

As for `Cc1cc(=O)c(O)c(CNC(=O)c2ccccc2)n1C`, the “growth inhibition (GI)” value in data set [1] is recorded as “Non-Toxic”. Moreover, the IC50 in the data set with Pseudomonas aeruginosa amounted to 41.7 µM.

For the compound `CCCCCCCCCC(=O)CC(=O)NCc1c(O)c(=O)cc(C)n1C`, the “growth inhibition (GI)” value in data set [1] was “Non-Toxic”. Besides, the IC50 in the data set on Pseudomonas aeruginosa is > 100 µM.

As to `COc1ccc(CC(=O)NCc2c(O)c(=O)cc(C)n2C)cc1`, the “growth inhibition (GI)” value in data set [1] is on record as “Non-Toxic”. The half-inhibitory concentration (IC50) with Pseudomonas aeruginosa came to 65.5 µM.

For the compound `Cc1cc(=O)c(O)c(CNC(=O)c2ccncc2)n1C`, the “growth inhibition (GI)” value in data set [1] is recorded as “Non-Toxic”. The IC50 in the data set on Pseudomonas aeruginosa is > 100 µM.

As for `Cc1cc(=O)c(O)c(CNC(=O)c2ccc(F)cc2)n1C`, in data set [1], the “growth inhibition (GI)” value is “Non-Toxic”. For the same compound, in the data set on Pseudomonas aeruginosa, the IC50 is > 100 µM.

Take `Cc1c(O)c(=O)ccn1C` [DEFERIPRONE]: the result in data set [2] was Active. For the same compound, the Activity entry was “Non-Toxic” in the data set on L02, “Non-Toxic” in the data set with Vero and 1.23 µM in data set [5]. For the same compound, the half-maximal inhibitory concentration (IC50) with Pseudomonas aeruginosa is > 100 µM. Besides, in data set [3], the log(activity) is -20.8. In addition, in data set [4], the result was inactive.

As to `COc1cccc(NCc2c(O)c(=O)cc(C)n2C)c1`, the “growth inhibition (GI)” value in data set [1] was “Non-Toxic”. Also, the half-maximal inhibitory concentration (IC50) in the data set with Pseudomonas aeruginosa is > 100 µM.

Regarding `CCCC(=O)NCc1c(O)c(=O)cc(C)n1C`, the “growth inhibition (GI)” value in data set [1] was “Non-Toxic”. Besides, the 50% inhibitory concentration (IC50) in the data set on Pseudomonas aeruginosa was 45.1 µM.

As to `Cc1ccc(S(=O)(=O)NCc2c(O)c(=O)cc(C)n2C)cc1`, in data set [1], the “growth inhibition (GI)” value is given as “Non-Toxic”. Moreover, the IC50 in the data set with Pseudomonas aeruginosa worked out at 59.3 µM.

Regarding `Cc1cc(=O)c(O)c(CNS(=O)(=O)c2ccc(C(C)(C)C)cc2)n1C`, the “growth inhibition (GI)” value in data set [1] is “Non-Toxic”. For the same compound, in the data set with Pseudomonas aeruginosa, the IC50 came out at 51.6 µM.

`Cc1cc(=O)c(O)c(CNS(=O)(=O)c2cccc3c2NCCC3)n1C`: in data set [1], the “growth inhibition (GI)” value was “Non-Toxic”. In addition, the IC50 in the data set on Pseudomonas aeruginosa is 35.3 µM.

On to `Cc1cc(=O)c(O)c(CNCC2CN(Cc3ccc(F)cc3)CCO2)n1C` (centres undefined), for which the “growth inhibition (GI)” value in data set [1] was “Non-Toxic”. Further, in the data set with Pseudomonas aeruginosa, the IC50 was > 100 µM.

As to `Cc1cc(=O)c(O)c(CNC(=O)C2CCCC2)n1C`, the “growth inhibition (GI)” value in data set [1] is “Non-Toxic”. The 50% inhibitory concentration (IC50) in the data set with Pseudomonas aeruginosa came to 65.1 µM.

Take `CCCCCNCc1c(O)c(=O)cc(C)n1C`: the “growth inhibition (GI)” value in data set [1] is “Non-Toxic”. For the same compound, the IC50 in the data set on Pseudomonas aeruginosa is > 100 µM.

Take `Cc1cc(=O)c(O)c(CNC2CCCC2)n1C`: in data set [1], the “growth inhibition (GI)” value is on record as “Non-Toxic”. In addition, the 50% inhibitory concentration (IC50) in the data set with Pseudomonas aeruginosa is 14.9 µM.
